ChEMBL document CHEMBL1143227, “Design, synthesis, and in vitro activity of peptidomimetic inhibitors of myeloid differentiation factor 88” (J Med Chem, 2008)
One block for each compound: values may come before it. Activity calls are given as the source filed them. The calls are words filed in the database; no cut-off is given here.

What was measured:
[1] = system: HeLa; assay: Inhibition of IL-1-alpha-induced NF-kappaB activation in human HeLa cells at 100 uM; format: functional
Procedure, shortened: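 HeLa cells are grown in EMEM with 2 mM glutamine, 1% nonessential amino acids, 7.5% FBS and pen/strep. They are seeded at 3 × 10⁵/well, left overnight, then switched to serum-free EMEM. Compound (DMSO, final 100 µM) is added for 6 h at 37 °C, then recombinant human IL-1 5 ng/mL for 30 min. Activated p65 in about 10 µg lysate protein is read by TransAM colorimetric ELISA (A450). % inhibition uses stimulated and unstimulated controls with and without compound.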

[2] = target: Myeloid differentiation primary response protein MyD88 (Homo sapiens) (UniProt Q99836); assay: Inhibition of MyD88 homodimerization by yeast two-hybrid assay
Procedure, shortened: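 Yeast AH109 is cotransformed with AD-MyD88 and BD-MyD88, grown overnight at 30 °C in SGd/-Leu/-Trp, then diluted 1/20 into SGd/-Ade/-His/-Leu/-Trp with compound at a final 100 µM in oxygen-sensor plates. Growth at 30 °C is read by fluorescence (ex 485/em 630 nm, bottom read) every 90 min for 25 readings. Signal is normalized to initial well fluorescence, and growth curves are described by seven curve parameters.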

[3] = system: Mus musculus; assay: Decrease in IL-1-beta-dependent IL6 production in mouse at 50 to 200 mg/kg; format: functional, organism-based
[4] = system: HeLa; assay: Inhibition of IL-1-alpha-induced NF-kappaB activation in human HeLa cells at 4 uM; format: functional
[5] = system: HeLa; assay: Toxicity against human HeLa cells at 8 uM by MTT assay; format: cell-based
[6] = system: HeLa; assay: Toxicity against human HeLa cells at 20 uM by MTT assay; format: cell-based
[7] = system: HeLa; assay: Toxicity against human HeLa cells at 10 uM by MTT assay; format: cell-based
[8] = system: HeLa; assay: Inhibition of IL-1-alpha-induced NF-kappaB activation in human HeLa cells at 8 uM; format: functional
[9] = system: HeLa; assay: Toxicity against human HeLa cells at 4 uM by MTT assay; format: cell-based
[10] = system: HeLa; assay: Inhibition of IL-1-alpha-induced NF-kappaB activation in human HeLa cells at 10 uM; format: functional
[11] = system: HeLa; assay: Inhibition of IL-1-alpha-induced NF-kappaB activation in human HeLa cells at 20 uM; format: functional

Sequence of Myeloid differentiation primary response protein MyD88 (Homo sapiens) (Q99836 whole entry): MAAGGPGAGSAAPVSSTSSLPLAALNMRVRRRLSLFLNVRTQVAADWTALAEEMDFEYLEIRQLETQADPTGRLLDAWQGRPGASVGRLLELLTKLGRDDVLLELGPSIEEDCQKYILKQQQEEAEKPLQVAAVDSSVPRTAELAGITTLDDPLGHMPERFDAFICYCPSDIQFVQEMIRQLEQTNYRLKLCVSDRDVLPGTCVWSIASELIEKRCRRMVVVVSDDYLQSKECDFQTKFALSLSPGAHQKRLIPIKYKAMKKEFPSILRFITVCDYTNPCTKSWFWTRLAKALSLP

SMILES: CC(C)[C@H](NC(=O)CCc1ccccc1)C(=O)N1CCCC1
inhibition at 100 µM [1]: 31%

SMILES: N=C(N)NCCCCNC(=O)c1ccc2cc(NC(=O)CN3C(=O)[C@@H]4C[C@@H](O)CN4C(=O)c4ccccc43)ccc2c1
inhibition at 100 µM [1]: 24%
Activity [2]: Active

SMILES: NC(=O)CN1CCC[C@]2(CCCN2C(=O)CCNC(=O)c2ccc(NC(=O)Cc3cccc4ccccc34)cc2)C1=O
inhibition at 100 µM [1]: 18%
Activity [2]: Active

SMILES: CC(C)(C)c1ccc(S(=O)(=O)/C=C/C#N)cc1 [BAY-11-7085]
inhibition at 4 µM [4]: 0%
Activity [5]: 0%
Activity [6]: 41%
Activity [7]: 4%
inhibition at 8 µM [8]: 35%
Activity [9]: 0%
inhibition at 10 µM [10]: 44%
inhibition at 20 µM [11]: 65%

Second part, led by results:

Activity [2]: Active
SMILES: Cc1cnc(C(=O)Nc2ccc(C(=O)NCCC(=O)N3CCC[C@]34C[C@H]3SCC[C@H](C(N)=O)N3C4=O)cc2)cn1
inhibition at 100 µM [1]: 23%

Activity [2]: Active
SMILES: NC(=O)[C@H]1CCS[C@@H]2C[C@]3(CCCN3C(=O)Cc3ccc(NC(=O)COc4ccc(Cl)cc4Cl)cc3)C(=O)N12
inhibition at 100 µM [1]: 26%
Activity [3]: Active

Activity [2]: Active
SMILES: NC(=O)[C@H]1CCS[C@@H]2C[C@]3(CCCN3C(=O)c3nc(NC(=O)COc4ccc(Cl)cc4)n[nH]3)C(=O)N12
inhibition at 100 µM [1]: 17%
